NF-kB neuron act – activators of NF-kB expression in neurons, primary screen, cell-based, HTS | human neuronal cells, NF-kB reporter expression; stronger effect = higher value | fold change at 12.5 µM | 190,000 tested, 1.6% active; in the data active means fold change above about 3.3
STAT1 act – STAT1 signaling activators, primary screen, cell-based, HTS, luciferase reporter; NIH 3T3 STAT1-luciferase reporter, IFN-gamma, luminescence; 100% = IFN-gamma alone, no compound; 200,000 tested, 2.6% active; activation (% of control), % at 5.5 µM; AID 932, 2007;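 active means activation above the screen-wide mean activation plus 3 SD, cut at about 130% in these data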
FLuc act counter – FLuc activators, initial screening, artefact control for FLuc-dependent activation tests, biochemical, ATPlite luminescence | activation factor at 10 µM | 200,000 tested, under 10 active | ATPlite luciferase biochemical, 10 min; 0 = ATP-free wells, 1 = DMSO control | AID 1027, 2008 | Luciferin 4-monooxygenase (Photinus pyralis), P08659;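 active means luciferase activation factor, scaled between plate controls, of at least 2 with compound at 10 µM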
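test system = cell-free luciferase reagent | medium = PBS as buffer for the ATP substrate | dosing = test compounds dosed from 2 mM stocks in 100% DMSO | incubation = 10 min at ambient temperature | detection = luminescence measurement of luciferase light output | benchmarks = low control with PBS replacing ATP, high control enzyme plus ATP without compound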
APP 5'UTR act – activators of APP 5'UTR luciferase reporter, primary screen, SH-SY5Y cells | 190,000 tested, 1% active | SH-SY5Y APP 5'UTR luciferase reporter, luminescence; zero percent = DMSO vehicle wells | activation, % at 2 µM;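 active means activation above a set limit, based on mean plus 3 SD of controls, cut at about 140% in these data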
FLuc inh counter – firefly luciferase enzyme inhibitors, primary screen, artefact control for luciferase-based inhibitor screens, biochemical, luminescence, ATPLite; Luciferin 4-monooxygenase (Photinus pyralis), P08659; 10 min; inhibition, % at 10 µM; 200,000 tested, 1.5% active; AID 1006, 2008;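 active means inhibition above about 50% when tested at 10 µM, limit read from the data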
Rad51 HR inh – human RAD51 strand exchange inhibitors, primary screen, biochemical, fluorescence. DNA repair protein RAD51 homolog 1 (Homo sapiens), Q06609. hRad51 DNA strand exchange, fluorescence dequenching. inhibition, % at 10 µM. 200,000 tested, 0.085% active. AID 1385, 2008;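 active means inhibition above 40% at the single screening dose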
Target sequence (Q06609 whole entry, looked up): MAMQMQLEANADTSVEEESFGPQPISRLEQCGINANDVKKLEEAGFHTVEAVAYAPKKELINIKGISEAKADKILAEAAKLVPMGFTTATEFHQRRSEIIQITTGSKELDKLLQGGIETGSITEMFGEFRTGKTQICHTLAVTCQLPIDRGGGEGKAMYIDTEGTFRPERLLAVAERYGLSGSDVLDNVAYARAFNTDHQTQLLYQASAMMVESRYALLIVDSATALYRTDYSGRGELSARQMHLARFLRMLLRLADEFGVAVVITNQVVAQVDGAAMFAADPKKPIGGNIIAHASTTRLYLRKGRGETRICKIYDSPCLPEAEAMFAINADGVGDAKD
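Test system – preformed human Rad51 ssDNA filaments · Reagent – Donor/quencher-labelled 47-bp dsDNA substrate · Incubation – 37 °C 15-min filament assembly, 30-min compound preincubation, 15-min exchange · Signal – FRET fluorescence dequenching, excitation 485 nm, emission 520 nm · Read-out – percent inhibition from fluorescence, normalised to plate control and blank means · Benchmarks – plate control and blank wells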
Hits are given with their value; – = inactive; · = not tested or not shown. An excerpt weighted towards active compounds, which were near 3.9% of everything screened.

SMILES	NF-kB neuron act	STAT1 act	FLuc act counter	APP 5'UTR act	FLuc inh counter	Rad51 HR inh
CCOC(=O)c1c(C)oc2c1c(C(c1ccccc1)N1CCOCC1)c(O)c1ccccc12 (centres undefined)	–	–	–	–	–	–
N#CCC(=O)NNc1c([N+](=O)[O-])cc(C(F)(F)F)cc1[N+](=O)[O-]	·	·	·	·	·	–
O=C(Nc1cccc(NC(=O)c2ccco2)c1)c1ccc2c(c1)OCCO2	–	–	–	–	–	–
COc1ccc(NC(=O)c2ccc3nccnc3c2)cc1	–	131	–	–	–	–
COc1ccc2oc(=O)c(C(=O)Nc3cccc(C)c3)cc2c1	–	138	–	–	–	–
CCOc1ncccc1C(=O)OCC(=O)Nc1c(C)cc(C)cc1C	–	–	–	–	–	–
CCN(CC)C(=O)CCCC(=O)N(CC)CC	–	–	–	–	–	·
NC(=O)c1sc2nc(-c3ccco3)ccc2c1N	–	130.7	–	–	–	–
COCCn1c(C)cc(C(=O)CSc2nc3ccccc3c(=O)[nH]2)c1C	–	142	–	–	–	–
CCOc1ccc2nc(/N=C/c3c(C)[nH]n(-c4ccc(C)cc4)c3=O)sc2c1	–	–	–	–	65.4	·
Cc1cccc(C)c1NC(=O)CC(NCCc1ccccc1)C(=O)O (centres undefined)	–	–	–	–	–	–
CCOC(=O)C(=O)N1CCN(c2cc3c(cc2[N+](=O)[O-])n(C)c(=O)n3C)CC1	–	–	–	–	–	–
CCOC(=O)COc1ccc2c(=O)c(-c3ccccc3)coc2c1	·	·	·	–	·	–
Cc1ccc2nc(-c3sc4nc(C)cc(C)c4c3N)[nH]c2c1	–	131.3	–	170.1	63.8	–
CCOc1ccc(NC(=O)c2ccc3nccnc3c2)cc1	–	–	–	·	–	·
COc1ccc(OC)c(Nc2nc(N)c([N+](=O)[O-])c(NCc3ccccc3)n2)c1	·	·	·	·	·	–
CCOC(=O)Cc1csc(NC(=O)/C=C/c2ccccc2Cl)n1	·	·	·	·	·	–
CCn1cnc2cc(NCc3nc4ccccc4n3C)ccc21	5.5	–	–	146	53	–
N#CCCN(Cc1cccnc1)C(=O)c1sc2cc(F)ccc2c1Cl	–	–	–	–	–	·
Oc1ccccc1CNc1ccc(Br)cn1	5.4	–	–	–	–	–
COc1ccc(NC(=O)Nc2cc(C)ccc2F)cc1	–	130	–	–	–	–
CCC(C)c1ccc2oc(-c3ccc(NC(=O)c4ncn[nH]4)cc3)nc2c1 (centres undefined)	–	–	–	–	–	–
Clc1ccc(/C=N/NC2=Nc3cccc4cccc2c34)cc1	–	135.4	–	–	–	–
NC(=O)c1sc2nc(-c3cccnc3)ccc2c1N	·	·	·	·	·	–
CN(C)c1ccc(-c2noc(-c3ccccc3O)n2)cc1	–	–	–	144	58	–
SMILES	NF-kB neuron act	STAT1 act	FLuc act counter	APP 5'UTR act	FLuc inh counter	Rad51 HR inh
CSc1nc(C)cc(Oc2ccccc2)n1	–	–	–	–	–	–
CC1(C)CC(=O)C=C(NNC(=O)c2ccccc2O)C1	–	–	–	–	91	96
Cc1nc(-c2coc3cc(OCC(=O)O)ccc3c2=O)cs1	–	–	–	–	78	–
CCOC(=O)C1CCN(c2ncnc3c2cnn3-c2ccc(OC)cc2)CC1	–	–	–	–	–	·
CC1=CC(=O)C=C(C)C1=NOc1ccccc1[N+](=O)[O-]	3.7	–	–	–	–	–
NNC(=O)c1cc2cc3ccccc3nc2s1	–	136	–	–	–	–
CCOc1ccc(N2C(=O)CC(NNc3nc4ccccc4s3)C2=O)cc1 (centres undefined)	·	·	·	·	·	–
O=c1nc2c(-c3ccccc3F)n[nH]n2c2ccccc12	–	134	–	–	–	–
CCc1ccc(-c2cn3nc(-c4ccccc4)cnc3n2)cc1	·	·	·	·	·	–
Cc1cccc2cc(-c3ccccc3)c(-c3ccccc3)c[n+]12	–	–	–	–	–	–
O=C(Cc1ccccc1)O/N=C1\CCCc2ccccc21	–	–	–	–	–	–
COC(=O)Cn1nnc(-c2cccc(OC)c2)n1	–	–	–	–	–	–
N/C(=N\OC(=O)CSc1ccccc1)c1ccc([N+](=O)[O-])cc1	–	–	–	–	–	–
O=C(CNc1ccc(F)cc1)N/N=C1\CCCc2ccccc21	–	–	–	–	–	–
CC(C)N1CCc2c(sc(NC(=S)NC(=O)c3ccccc3)c2C#N)C1	–	134	–	–	–	–
O=C(O)c1ccccc1-c1ccccc1C(=O)Nc1nc2ccccc2s1	·	·	·	·	·	–
CCC(=O)N1c2ccccc2NC2=C(C(=O)CC(c3ccco3)C2)C1c1ccco1 (centres undefined)	–	–	–	–	–	–
COc1ccc(C(=O)Nc2ccccc2C(=O)O)cc1Cl	–	–	–	–	75.5	–
O=C(Cc1ccccc1)Nc1nc(-c2cccs2)cs1	–	–	–	–	–	–
CC(=O)N1N=C(N)SC1(C)C	–	–	–	–	–	–
Clc1ccc(/C=C/c2nc3ccccc3[nH]2)c(Cl)c1	–	–	–	221.0	96.5	–
O=c1cc(-c2ccccc2)oc2ccc(O)cc12	·	·	·	·	·	–
COc1ccc2c(c1)CC/C2=N\NC(=O)c1ccccc1	–	130	–	–	–	–
COc1ccc2c(c1OC)C(=O)N(c1cccc(C(F)(F)F)c1)C2	7.38	149.2	–	–	–	–
Cc1nnc(SCc2cc(=O)[nH]c(Nc3nc(C)c4ccccc4n3)n2)s1	·	–	·	–	·	·
O=C1/C(=C/c2cccs2)Sc2ccccc21	–	–	–	–	68	–
O=C(O)c1cc(N/N=C/c2ccc3c(c2)OCCO3)ccc1Cl	5.52	–	–	–	56.1	–
Cc1ccc2nc(-c3ccc(N4C(=N)SC5CS(=O)(=O)CC54)cc3)sc2c1 (centres undefined)	–	130	–	–	–	–

Assay outcomes as filed in PubChem BioAssay.
